Reference: ChEMBL document CHEMBL5316304, “Collaborative Virtual Screening Identifies a 2-Aryl-4-aminoquinazoline Series with Efficacy in an In Vivo Model of Trypanosoma cruzi Infection” (J Med Chem, 2023)
≈ marks a conversion by molar mass, not a printed value. Calls of active or inactive are those of the source. No cut-off for these calls is given here.

Tests used:
Trypanosoma cruzi [1] = experiment: Antitrypanosomal activity against intracellular Trypanosoma cruzi infected in human U2OS cells assessed as parasite growth inhibition incubated for 72 hrs by confocal microscopy; assay type: functional, organism-based
[2] = Selectivity index, ratio of IC50 for human U2OS cells to IC50 for intracellular Trypanosoma cruzi infected in human U2OS cells; assay type: toxicity, cell-based; details: for selectivity ratio: U2OS cells, read-out: Selectivity Index
In short: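 Host U2OS cell counts and intracellular parasite infection ratio were read from the same 72 h DRAQ5-stained confocal imaging assay. CC50 and EC50 came from 4-parameter logistic fits, and the selectivity index is their ratio.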

[3] = Kinetic solubility of compound in aqueous buffer at pH 6.8 incubated for 16 to 24 hrs by HPLC analysis; assay type: physicochemical; details: time 16-24 hrs, read-out: Kinetic_solubility
[4] = Permeability of compound incubated for 3 hrs by PAMPA assay; assay type: ADME; details: read-out: permeability
[5] = Intrinsic clearance in human liver microsomes at 1 uM incubated for 15 to 30 mins by LC/MS/MS analysis; assay type: ADME, Microsome; details: time 15-30 min
[6] = Intrinsic clearance in mouse liver microsomes at 1 uM incubated for 15 to 30 mins by LC/MS/MS analysis; assay type: ADME, Microsome; details: time 15-30 min
[7] = Selectivity index, ratio of IC50 for human THP-1 cells to IC50 for Leishmania donovani infected in human THP-1 cells; assay type: toxicity, cell-based; details: read-out: Selectivity Index
Trypanosoma cruzi [8] = experiment: Antitrypanosomal activity against acute-stage Trypanosoma cruzi CL Brener infected in BALB/c mouse assessed as reduction in parasite burden at 50 mg/kg, po bid administered for 5 days measured after 14 days by bioluminescence imaging based analysis; assay type: functional, organism-based; details: time 14.0 day
Trypanosoma cruzi [9] = experiment: Inhibition of Trypanosoma cruzi CYP51 upto 100 uM by fluorescence based assay

| SMILES | IC50 (Trypanosoma cruzi [1]; Trypanosoma cruzi, U2OS, 72 h) | selectivity ratio [2] | further results |
| --- | --- | --- | --- |
| c1ccc(OC2CCN(c3nc(-c4ccccn4)nc4ccccc34)C2)cc1 (configuration not stated) |  | 6.5 | solubility kinetic [3]: 7.7 µg/mL (≈ 20.9 µM); CLint [5]: 361 µL/min/mg; Papp at 3 h [4]: 43 ×10⁻⁶ cm/s; intrinsic clearance (CLint) [6]: > 500 µL/min/mg |
| c1ccc(-c2nc(Nc3ccn4nccc4c3)c3ccccc3n2)nc1 | 11000 nM | 2.9 |  |
| c1ccc(-c2nc(N3CCc4ncccc4C3)c3ccccc3n2)nc1 | 9200 nM | 5.5 |  |
| c1ccc(-c2nc(N3CCC(c4ccccn4)C3)c3ccccc3n2)nc1 (stereo in doubt; 85-tR2) |  |  | IC50 (Trypanosoma cruzi [1]; u2os): 960 nM; Selectivity Index [2]: 6.4 |
| Cc1ccc(Nc2nc(-c3ccccn3)nc3ccccc23)cn1 | 31000 nM | 1.6 |  |
| c1ccc(-c2nc(NCc3nccs3)c3ccccc3n2)nc1 | 2700 nM | 19 |  |
| CCn1ncc2c(N3CCC(c4ccccn4)C3)nc(-c3ccccn3)nc21 (configuration not stated) | 18000 nM | 2.8 |  |
| N#CC1CCCN(c2nc(-c3ccccn3)nc3ccccc23)C1 (configuration not stated) | 18000 nM | 2.7 |  |
| OC1(c2ccccc2)CCN(c2nc(-c3ccccn3)nc3ccccc23)C1 (configuration not stated) | 35000 nM | 2.8 |  |
| N#CC1CCN(c2nc(-c3ccccn3)nc3ccccc23)C1 (configuration not stated) | 7000 nM | 7.2 |  |
| c1ccc(-c2nc(NCc3cccnc3)c3ccccc3n2)nc1 | 6300 nM | 8 |  |
| Cc1nc(-c2ccccn2)nc(NCc2ccccc2)c1Cl | > 50000 nM |  | selectivity ratio [7]: > 2.5 |
| Cc1cnc(C)c(Nc2nc(-c3ccccn3)nc3ccccc23)c1 | 14000 nM | 3.6 | solubility kinetic [3]: 31 µg/mL (≈ 94.7 µM); CLint [5]: < 1 µL/min/mg; Papp at 3 h [4]: 20.1 ×10⁻⁶ cm/s; intrinsic clearance (CLint) [6]: 154 µL/min/mg |
| c1ccc(-c2nc(NCCn3cnc4ccccc43)c3ccccc3n2)nc1 | 8200 nM | 6.1 |  |
| CC(Nc1nc(-c2ccccn2)nc2ccccc12)c1ccccn1 (configuration not stated) | 2700 nM | 18 |  |
| c1ccc(-c2nc(N3CCN(c4ccccn4)CC3)c3ccccc3n2)nc1 | 3300 nM | 6.4 |  |

| SMILES | IC50 (Trypanosoma cruzi [1]; Trypanosoma cruzi, U2OS, 72 h) | selectivity ratio [2] | further results |
| --- | --- | --- | --- |
| c1ccc(-c2nc(NCCn3ccnc3)c3ccccc3n2)nc1 | 49000 nM | 1 |  |
| c1ccc(-c2nc(NC3(c4ccccn4)CC3)c3ccccc3n2)nc1 | 4200 nM | 12 | solubility kinetic [3]: 84 µg/mL (≈ 247 µM); CLint [5]: 7 µL/min/mg; Papp at 3 h [4]: 21.9 ×10⁻⁶ cm/s; intrinsic clearance (CLint) [6]: 24 µL/min/mg |
| NC(=O)C1CCN(c2nc(-c3ccccn3)nc3ccccc23)C1 (configuration not stated) | 23000 nM | 2.2 |  |
| c1ccc(-c2nc(N3CCc4nc[nH]c4C3)c3ccccc3n2)nc1 | 21000 nM | 2.3 |  |
| c1ccc(CCNc2nc(-c3ccccn3)nc3ccccc23)nc1 | 3400 nM | 14 |  |
| c1ccc(-c2nc(N3CCn4ccnc4C3)c3ccccc3n2)nc1 | 27000 nM | 1.9 |  |
| Cn1ccnc1CNc1nc(-c2ccccn2)nc2ccccc12 | 3300 nM | 14 |  |
| c1ccc(CNc2nc(-c3ccccn3)nc3ccccc23)nc1 | 4400 nM | 11 |  |
| c1ccc(-c2nc(N3CCC(c4ccccn4)C3)c3ccccc3n2)nc1 (racemic) |  |  | Activity (Trypanosoma cruzi [8]): inactive |
| Cn1cc(CNc2nc(-c3ccccn3)nc3ccccc23)cn1 | 9600 nM | 5.2 |  |
| OC1(c2ccccc2)CCN(c2nc(-c3ccccn3)nc3ccccc23)CC1 | 3300 nM | 15 |  |
| N#CC1CCN(c2nc(-c3ccccn3)nc3ccccc23)CC1 | 24000 nM | 2.1 |  |
| c1ccc(-c2nc(N3CCc4cccnc4C3)c3ccccc3n2)nc1 | 7400 nM | 4.9 |  |
| c1ccc(-c2nc(Nc3ccc4[nH]ncc4c3)c3ccccc3n2)nc1 | 6200 nM | 3.5 |  |
| c1ccc(-c2nc(N3CCC(c4ccccn4)C3)c3ccccc3n2)nc1 (stereo in doubt; 85-tR1) |  |  | IC50 (Trypanosoma cruzi [1]; u2os): 1100 nM; Selectivity Index [2]: 4.2 |

The remaining molecules from weak to strong by IC50 (Trypanosoma cruzi [1]; Trypanosoma cruzi, U2OS, 72 h), led by results:

| IC50 (Trypanosoma cruzi [1]; Trypanosoma cruzi, U2OS, 72 h) | SMILES | selectivity ratio [2] | further results |
| --- | --- | --- | --- |
| 2700 nM | CCn1cnc2c(N3CCC(c4ccccn4)C3)nc(-c3ccccn3)nc21 (configuration not stated) | 2.7 |  |
| 2500 nM | c1ccc(-c2nc(NCc3nc4ccccc4o3)c3ccccc3n2)nc1 | 16 |  |
| 2400 nM | Cc1cccc(CNc2nc(-c3ccccn3)nc3ccccc23)n1 | 21 |  |
| 2100 nM | CCC(C)Nc1nc(-c2ccccn2)nc2ccccc12 (configuration not stated) |  |  |
| 1900 nM | Cc1cccc(N2CCN(c3nc(-c4ccccn4)nc4ccccc34)CC2)n1 | 7 |  |
| 1800 nM | Cn1ncc2nc(-c3ccccn3)nc(N3CCC(c4ccccn4)C3)c21 (configuration not stated) | 2.9 | solubility kinetic [3]: 99 µg/mL (≈ 277 µM); Papp at 3 h [4]: 17.1 ×10⁻⁶ cm/s |
| 1800 nM | c1ccc(-c2nc(N3CCCC3c3ccccn3)c3ccccc3n2)nc1 (configuration not stated) | 25 |  |
| 1600 nM | Cc1cccnc1CNc1nc(-c2ccccn2)nc2ccccc12 | 15 |  |
| 1500 nM | CCn1cc2c(N3CCC(c4ccccn4)C3)nc(-c3ccccn3)nc2n1 (configuration not stated) | 2.3 |  |
| 1300 nM | Fc1ccc(Nc2nc(-c3ccccn3)nc3ccccc23)cc1 |  |  |
| 1300 nM | c1ccc(-c2nc(N3CCCC(c4ccccn4)C3)c3ccccc3n2)nc1 (configuration not stated) | 7.3 |  |
| 1200 nM | COc1ccc(Nc2nc(-c3ccccn3)nc3ccccc23)cc1 |  |  |
| 1200 nM | CCn1ncc2nc(-c3ccccn3)nc(N3CCC(c4ccccn4)C3)c21 (configuration not stated) | 2.7 |  |
| 1100 nM | c1ccc(-c2nc(N3CCCC3)c3ccccc3n2)nc1 | 8.6 |  |
| 900 nM | c1ccc(-c2nc(N3CCCCC3)c3ccccc3n2)nc1 |  |  |
| 860 nM | O=S(=O)(c1cccs1)N1CCc2nc(-c3ccccn3)nc(N3CCCCCC3)c2C1 | > 58 |  |
| 720 nM | c1ccc(-c2nc(N3CCc4ccccc4C3)c3ccccc3n2)nc1 | 6.6 | solubility kinetic [3]: 10 µg/mL (≈ 29.5 µM); CLint [5]: 150 µL/min/mg; Papp at 3 h [4]: 40.8 ×10⁻⁶ cm/s; intrinsic clearance (CLint) [6]: 464 µL/min/mg |

| IC50 (Trypanosoma cruzi [1]; Trypanosoma cruzi, U2OS, 72 h) | SMILES | selectivity ratio [2] | further results |
| --- | --- | --- | --- |
| 560 nM | Cn1ccc2nc(-c3ccccn3)nc(N3CCC(c4ccccn4)C3)c21 (configuration not stated) | 16 | solubility kinetic [3]: 90 µg/mL (≈ 253 µM); Papp at 3 h [4]: 21.9 ×10⁻⁶ cm/s |
| 510 nM | Fc1cccc(Nc2nc(-c3ccccn3)nc3ccccc23)c1 | 20 |  |
| 450 nM | c1ccc(CN2CCN(c3nc(-c4ccccn4)nc4ccccc34)CC2)cc1 | 27 |  |
| 430 nM | c1ccc(N2CCN(c3nc(-c4ccccn4)nc4ccccc34)CC2)cc1 |  | solubility kinetic [3]: 15 µg/mL (≈ 40.8 µM); CLint [5]: 95 µL/min/mg; Papp at 3 h [4]: 29.1 ×10⁻⁶ cm/s; intrinsic clearance (CLint) [6]: > 500 µL/min/mg |
| 430 nM | CC1CCCN(c2nc(-c3ccccn3)nc3ccccc23)C1 (configuration not stated) | 19 | solubility kinetic [3]: 69 µg/mL (≈ 227 µM); CLint [5]: 188 µL/min/mg; Papp at 3 h [4]: 36.4 ×10⁻⁶ cm/s; intrinsic clearance (CLint) [6]: 452 µL/min/mg |
| 410 nM | CC1CCN(c2nc(-c3ccccn3)nc3ccccc23)CC1 |  | solubility kinetic [3]: 59 µg/mL (≈ 194 µM); CLint [5]: 112 µL/min/mg; Papp at 3 h [4]: 44.1 ×10⁻⁶ cm/s; intrinsic clearance (CLint) [6]: > 500 µL/min/mg |
| 410 nM | Fc1ccc(C2CCN(c3nc(-c4ccccn4)nc4ccccc34)C2)cc1 (configuration not stated) | 9.2 | inhibition (Trypanosoma cruzi [9]): inactive; intrinsic clearance (CLint) [6]: > 500 µL/min/mg |
| 360 nM | c1ccc(C2CCCN(c3nc(-c4ccccn4)nc4ccccc34)C2)cc1 (configuration not stated) | 6.4 | solubility kinetic [3]: 0.1 µg/mL (≈ 0.273 µM); CLint [5]: 205 µL/min/mg; Papp at 3 h [4]: 41.6 ×10⁻⁶ cm/s; intrinsic clearance (CLint) [6]: 318 µL/min/mg |
| 280 nM | c1ccc(C2CCN(c3nc(-c4ccccn4)nc4ccccc34)C2)cc1 (configuration not stated) | 9.7 | solubility kinetic [3]: 0.7 µg/mL (≈ 1.99 µM); intrinsic clearance (CLint) [6]: > 500 µL/min/mg |
| 180 nM | CCn1ccc2nc(-c3ccccn3)nc(N3CCC(c4ccccn4)C3)c21 (configuration not stated) | 28 |  |
| 170 nM | CCCN(CCC)c1nc(-c2ccccn2)nc2ccccc12 |  |  |
| 130 nM | c1ccc(CNc2nc(-c3ccccn3)nc3ccccc23)cc1 | 57 |  |
| 120 nM | Cc1ccc(Nc2nc(-c3ccccn3)nc3ccccc23)cc1 |  |  |
| 100 nM | Cc1ccc(Nc2nc(-c3ccccn3)nc3ccccc23)nc1 | < 1 |  |
| 100 nM | CCn1cc2nc(-c3ccccn3)nc(N3CCC(c4ccccn4)C3)c2n1 (configuration not stated) | 2.8 | solubility kinetic [3]: 94 µg/mL (≈ 253 µM); CLint [5]: < 1 µL/min/mg; Papp at 3 h [4]: 22 ×10⁻⁶ cm/s; intrinsic clearance (CLint) [6]: 70 µL/min/mg |
| 100 nM | c1ccc(-c2nc(N3CCCCCC3)c3ccccc3n2)nc1 |  |  |
| 80 nM | c1ccc(CCNc2nc(-c3ccccn3)nc3ccccc23)cc1 |  |  |
